Reference: PMC5164959 (Biochemical pharmacology, 2016)

Legend:
PKC [1] = assay: PKC activation: phosphorylation of PKC substrates by western blot in U251 cells; format: cell-based, human; details: treatment for 30 min
In short: (§1)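 Glioblastoma cells were treated 30 min with 4 or 40 μM test compound or 100 nM PMA, with or without 1 h pretreatment with 500 nM bisindolylmaleimide II. Cleared Triton lysates (50 μg) were run on 8.75% SDS-PAGE and probed with phospho-(Ser) PKC substrate antibody, detected by alkaline phosphatase chemiluminescence. Three independent experiments were quantified.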

PKC [2] = assay: PKC activation: phosphorylation of PKC substrates by western blot in U87 cells; format: cell-based, human; details: treatment for 30 min
In short: as §1

DGKθ = DGKθ (Homo sapiens, UniProt P52824); assay: Kinase assay with HEK 293T cell homogenate over-expressing DGKθ; format: biochemical; details: 20 μM inhibitor, dioleoyl DAG liposomes
DGKθ, sequence (P52824 whole entry): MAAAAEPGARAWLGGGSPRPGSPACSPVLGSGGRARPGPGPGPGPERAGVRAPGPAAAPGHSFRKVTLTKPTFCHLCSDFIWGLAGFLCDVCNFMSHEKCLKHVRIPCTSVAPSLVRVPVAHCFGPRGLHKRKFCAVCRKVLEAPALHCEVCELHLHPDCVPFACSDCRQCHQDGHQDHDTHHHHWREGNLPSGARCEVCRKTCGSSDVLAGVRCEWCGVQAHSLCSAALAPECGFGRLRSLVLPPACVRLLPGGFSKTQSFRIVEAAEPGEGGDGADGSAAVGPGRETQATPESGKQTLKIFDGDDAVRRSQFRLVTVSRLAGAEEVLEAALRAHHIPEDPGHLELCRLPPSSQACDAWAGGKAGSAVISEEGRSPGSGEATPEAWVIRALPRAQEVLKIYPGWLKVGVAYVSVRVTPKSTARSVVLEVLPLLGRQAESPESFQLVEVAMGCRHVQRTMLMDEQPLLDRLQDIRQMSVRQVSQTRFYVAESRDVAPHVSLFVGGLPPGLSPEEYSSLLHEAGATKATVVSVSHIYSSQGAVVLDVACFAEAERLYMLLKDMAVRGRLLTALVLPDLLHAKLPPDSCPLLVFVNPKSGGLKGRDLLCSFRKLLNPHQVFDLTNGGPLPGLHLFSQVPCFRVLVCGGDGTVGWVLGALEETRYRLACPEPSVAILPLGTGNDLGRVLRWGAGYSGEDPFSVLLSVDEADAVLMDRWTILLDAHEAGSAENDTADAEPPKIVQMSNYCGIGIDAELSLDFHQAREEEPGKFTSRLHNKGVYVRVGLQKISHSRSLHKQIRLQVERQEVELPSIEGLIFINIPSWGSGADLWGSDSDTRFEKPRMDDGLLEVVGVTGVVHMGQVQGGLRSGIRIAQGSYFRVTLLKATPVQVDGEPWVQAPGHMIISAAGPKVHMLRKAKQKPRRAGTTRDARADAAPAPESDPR
In short: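 Reactions without CaCl2 contained 5 μg homogenate, 2 mM liposomes (10 mol% dioleoyl DAG, 40 mol% PS, 50 mol% PC), buffer B, 1 mM DTT and [γ32P]-ATP, 20 min at 30°C. Test compound was added from DMSO. Extracted 32P-lipid was counted, GFP-lysate normalized, and expressed as percent of DMSO control.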

5-HT2B = 5-HT2B (Homo sapiens, UniProt P41595); assay: Radioligand competition binding assay
5-HT2B, sequence (P41595 whole entry, species assumed): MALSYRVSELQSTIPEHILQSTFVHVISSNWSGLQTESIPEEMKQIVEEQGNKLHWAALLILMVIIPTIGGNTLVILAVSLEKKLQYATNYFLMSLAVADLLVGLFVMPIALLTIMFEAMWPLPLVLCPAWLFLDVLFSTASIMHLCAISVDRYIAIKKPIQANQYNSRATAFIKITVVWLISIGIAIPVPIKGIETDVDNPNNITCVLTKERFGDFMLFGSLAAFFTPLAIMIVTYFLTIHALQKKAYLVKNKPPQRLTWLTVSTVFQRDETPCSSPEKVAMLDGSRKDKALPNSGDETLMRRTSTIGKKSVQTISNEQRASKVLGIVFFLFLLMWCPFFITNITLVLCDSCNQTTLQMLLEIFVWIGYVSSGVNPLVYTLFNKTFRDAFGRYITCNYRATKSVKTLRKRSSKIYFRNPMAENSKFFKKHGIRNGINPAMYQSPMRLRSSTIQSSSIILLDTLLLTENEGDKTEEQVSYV

5-HT5A = 5-HT5A (Homo sapiens, UniProt P47898); assay: Radioligand competition binding assay
5-HT5A, sequence (P47898 whole entry, species assumed): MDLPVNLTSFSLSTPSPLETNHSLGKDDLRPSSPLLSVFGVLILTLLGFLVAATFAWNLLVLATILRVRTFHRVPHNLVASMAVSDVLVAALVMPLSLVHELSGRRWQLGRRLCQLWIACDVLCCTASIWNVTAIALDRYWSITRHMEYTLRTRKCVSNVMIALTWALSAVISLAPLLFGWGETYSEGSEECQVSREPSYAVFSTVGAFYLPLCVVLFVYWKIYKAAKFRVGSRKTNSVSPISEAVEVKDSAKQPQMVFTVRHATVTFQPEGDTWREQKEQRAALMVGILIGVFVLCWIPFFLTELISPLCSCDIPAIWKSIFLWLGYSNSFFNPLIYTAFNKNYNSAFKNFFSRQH
In short: (§2)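 Run by the NIMH PDSP as radioligand competition binding assays. The primary screen used 10 μM test compound and reported mean percent inhibition of radioligand binding (n=4); above 50% counted as significant. At those receptors, IC50 values came from non-linear regression of competition binding isotherms and were converted to Ki with the Cheng-Prusoff equation.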

PKC [3] = assay: PKC activation: phosphorylation of PKC substrates by western blot in HeLa cells; format: cell-based, human; details: 40 μM, 30 min
In short: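 HeLa cells were grown in DMEM with 5% FBS and treated 30 min with 4 or 40 μM test compound or 100 nM PMA, with or without 1 h pretreatment with 500 nM bisindolylmaleimide II. In separate runs, a 5-HT2AR agonist (10 μM, 6 h) was given with or without 40 μM antagonist. Lysates (50 μg) were immunoblotted for phospho-(Ser) PKC substrates; four independent experiments were quantified.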

DGKι = DGKι (Homo sapiens, UniProt O75912); assay: Kinase assay with HEK 293T cell homogenate over-expressing DGKι; format: biochemical
DGKι, sequence (O75912 1-1065 isoform O75912-1): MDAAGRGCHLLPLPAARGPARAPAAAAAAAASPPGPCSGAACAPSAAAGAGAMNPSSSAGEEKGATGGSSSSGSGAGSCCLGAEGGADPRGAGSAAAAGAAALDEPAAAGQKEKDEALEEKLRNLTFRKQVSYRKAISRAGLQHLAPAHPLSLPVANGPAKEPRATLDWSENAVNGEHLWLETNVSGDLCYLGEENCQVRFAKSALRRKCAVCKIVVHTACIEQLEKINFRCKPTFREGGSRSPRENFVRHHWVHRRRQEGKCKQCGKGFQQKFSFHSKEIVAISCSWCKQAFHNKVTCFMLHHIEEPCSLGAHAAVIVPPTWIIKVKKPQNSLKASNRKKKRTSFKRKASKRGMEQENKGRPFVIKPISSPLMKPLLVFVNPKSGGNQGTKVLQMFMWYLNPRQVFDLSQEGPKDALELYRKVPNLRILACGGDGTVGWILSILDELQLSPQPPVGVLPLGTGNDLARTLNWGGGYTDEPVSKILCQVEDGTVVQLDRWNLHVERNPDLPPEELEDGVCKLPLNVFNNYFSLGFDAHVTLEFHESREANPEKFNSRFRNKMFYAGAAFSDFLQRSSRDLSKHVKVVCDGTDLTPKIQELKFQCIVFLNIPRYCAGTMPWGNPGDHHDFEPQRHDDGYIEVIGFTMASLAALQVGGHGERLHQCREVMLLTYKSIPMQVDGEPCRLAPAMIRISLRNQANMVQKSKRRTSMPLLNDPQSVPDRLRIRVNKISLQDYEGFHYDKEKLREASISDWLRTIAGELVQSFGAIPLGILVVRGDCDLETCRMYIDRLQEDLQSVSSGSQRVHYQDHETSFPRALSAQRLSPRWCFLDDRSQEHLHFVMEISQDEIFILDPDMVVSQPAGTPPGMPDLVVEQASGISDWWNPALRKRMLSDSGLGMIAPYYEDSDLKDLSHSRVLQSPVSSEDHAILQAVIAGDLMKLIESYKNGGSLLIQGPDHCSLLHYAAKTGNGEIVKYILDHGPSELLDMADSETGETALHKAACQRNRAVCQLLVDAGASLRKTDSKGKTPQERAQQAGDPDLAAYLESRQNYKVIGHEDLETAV

5-HT1B = 5-HT1B (Homo sapiens, UniProt P28222); assay: Radioligand competition binding assay
5-HT1B, sequence (P28222 whole entry, species assumed): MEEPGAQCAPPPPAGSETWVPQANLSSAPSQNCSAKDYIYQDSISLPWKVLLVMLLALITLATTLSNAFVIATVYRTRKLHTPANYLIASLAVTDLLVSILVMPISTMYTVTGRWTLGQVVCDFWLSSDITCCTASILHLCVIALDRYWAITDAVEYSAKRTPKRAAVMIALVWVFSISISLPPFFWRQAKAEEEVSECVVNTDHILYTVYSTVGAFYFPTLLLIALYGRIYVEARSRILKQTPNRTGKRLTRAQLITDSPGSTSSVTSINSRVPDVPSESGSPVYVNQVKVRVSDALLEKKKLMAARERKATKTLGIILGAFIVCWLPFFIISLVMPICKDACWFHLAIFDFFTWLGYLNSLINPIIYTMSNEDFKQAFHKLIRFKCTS
In short: as §2

5-HT3 = 5-HT3 (Homo sapiens, UniProt P46098); assay: Radioligand competition binding assay; details: 10 μM test compound, n=4
5-HT3, sequence (P46098 24-478, species assumed): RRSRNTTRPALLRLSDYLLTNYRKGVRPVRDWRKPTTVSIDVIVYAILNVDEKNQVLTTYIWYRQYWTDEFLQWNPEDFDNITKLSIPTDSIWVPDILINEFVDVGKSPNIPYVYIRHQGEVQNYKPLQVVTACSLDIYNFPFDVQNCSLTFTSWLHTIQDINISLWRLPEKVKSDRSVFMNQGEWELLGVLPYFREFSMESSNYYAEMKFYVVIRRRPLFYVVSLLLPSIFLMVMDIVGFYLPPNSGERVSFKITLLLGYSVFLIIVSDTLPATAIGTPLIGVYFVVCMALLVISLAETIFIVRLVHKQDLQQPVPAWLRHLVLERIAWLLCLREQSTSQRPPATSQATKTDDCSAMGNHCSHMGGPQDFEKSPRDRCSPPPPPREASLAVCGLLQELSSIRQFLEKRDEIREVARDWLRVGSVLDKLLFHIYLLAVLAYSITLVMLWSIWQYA
In short: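 Run by the NIMH PDSP as a radioligand competition binding primary screen. Test compounds were applied at 10 μM, and the read-out was mean percent inhibition of radioligand binding (n=4).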

## Cc1nc2sccn2c(=O)c1CCN1CCC(=C(c2ccccc2)c2ccc(F)cc2)CC1 [R59022]
PKC [1]
  Activation of PKC: not in U251 cells
PKC [2]
  Activation of PKC: activate PKC
DGKθ
  Activity of DGKθ, percent of control: not detectably inhibited
5-HT2B; 10 μM test compound, n=4
  Percent Inhibition of Binding 5-HT2B: 100.5%
5-HT2B; read-out: Ki 5-HT2B, Cheng-Prusoff from best-fit IC50
  Ki: 0.0027 µM
5-HT5A; 10 μM test compound, n=4
  Percent Inhibition of Binding 5-HT5A: 92.0%
5-HT5A; read-out: Ki 5-HT5A, Cheng-Prusoff from best-fit IC50
  Ki: 0.018 µM
PKC [3]
  Increase in phosphorylation of PKC downstream targets: about 2.5 fold
DGKι; 20 μM inhibitor, dioleoyl DAG liposomes, cell homogenate
  Activity of DGKι, percent of control: not detectably inhibited
DGKι; fold higher than IC50 for DGKα
  IC50 for DGKι relative to IC50 for DGKα: 2–3 fold
DGKι; read-out: IC50 for DGKι, cell homogenate, 1 mM ATP, 10 mol% DAG
  IC50: ~60 µM
5-HT1B; 10 μM test compound, n=4
  Percent Inhibition of Binding 5-HT1B: 83.5%
5-HT1B; read-out: Ki 5-HT1B, Cheng-Prusoff from best-fit IC50
  Ki: 0.655 µM
5-HT3
  Percent Inhibition of Binding 5-HT3: 10.9%
